ChEMBL document CHEMBL4376814, “Novel cyclin-dependent kinase 9 (CDK9) inhibitor with suppression of cancer stemness activity against non-small-cell lung cancer” (Eur J Med Chem, 2019)
The source made the active and inactive calls. No cut-off for these calls is given here.

How the values were obtained:
[1] = biological target: CDK9/cyclin T1 (Homo sapiens, UniProt P50750); test: Inhibition of recombinant full-length human CDK9/cyclinT1 using KTFCGTPEYLAPEVRREPRILSEEEQEMFRDFDYIADWC peptide as substrate measured after 40 mins in presence of [gamma33P]ATP by scintillation counting method; type: protein-complex assay
Outline: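 IC50 against CDK9/cyclin T1, determined by the outsourced Eurofins KinaseProfiler service. Values are the mean of two independent experiments.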

[2] = biological target: CDK6/cyclin D3 (Homo sapiens) (UniProt P30281+Q00534); test: Inhibition of recombinant full-length human CDK6/cyclinD3 at 500 nM using histone H1 as substrate measured after 40 mins in presence of [gamma33P]ATP by scintillation counting method relative to control; type: protein-complex assay
Outline: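 Percent inhibition of kinase activity at a single compound concentration, measured by the outsourced Eurofins KinaseProfiler panel. Values are the mean of two independent experiments.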

[3] = test system: Hep 3B2; test: Antiproliferative activity against human Hep3B cells assessed as inhibition of cell viability after 72 hrs by CCK-8 assay; type: functional, cell-based
Outline: (§1)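 Cells kept at 37 °C, 5% CO2 in DMEM or RPMI-1640 with 10% FBS and 1% penicillin/streptomycin, then seeded at 3000 cells/well (adherent) or 10,000 cells/well (suspension). Exposed to a range of concentrations for 72 h. CCK-8 added for 1-4 h before reading A450. […] Three independent experiments.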

[4] = test system: SiHa; test: Antiproliferative activity against human SiHa cells assessed as inhibition of cell viability after 72 hrs by CCK-8 assay; type: functional, cell-based; outline: as §1
[5] = test system: CCRF-CEM; test: Antiproliferative activity against human CCRF-CEM cells assessed as inhibition of cell viability after 72 hrs by CCK-8 assay; type: functional, cell-based; outline: as §1
[6] = test system: NCI-H1299; test: Induction of cell cycle arrest in human H1299 cells assessed as reduction in accumulation of cells at S phase at 1 uM after 24 hrs by propidium iodide/RNase staining based flow cytometric analysis (reference value: 24.5%); type: functional; set-up: scale not given: the % may be the effect or the level left
Outline: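 A549 and H1299 plated at 5×10^5 cells/mL in 6-well plates, treated after adherence for 24 h. Washed with PBS, fixed overnight in ice-cold 75% ethanol, stained with propidium iodide plus RNase A for 30 min at 37 °C, analysed by flow cytometry for phase distribution. Means ± SD, three independent experiments.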

[7] = test system: NCI-H1299; test: Antitumour activity against human H1299 cells xenografted in Balb/c mouse assessed as tumour weight at 80 mg/kg, po after 21 days by digital caliper method (reference value: 2.17 g); type: functional
Outline: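 Female nude mice, 6-8 weeks old, injected subcutaneously with 1×10^6 H1299 cells (100 µL of a 1×10^7/mL suspension in serum-free medium). At 100-120 mm3, randomized into groups of 5. Dosed orally each day for 21 days with drug dissolved in DMSO, or with vehicle. Caliper measurements and body weight taken every other day. Volume = short²×long×0.5. Growth inhibition based on change in volume relative to vehicle. Tumours weighed at the end.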

[8] = test system: Tyrosine-protein kinase ABL1 (Homo sapiens), P00519 [H396P]; test: Inhibition of recombinant human ABL H396P mutant (27 to end residues) at 1 uM using EAIYAAPFAKKK as substrate measured after 40 mins in presence of [gamma33P]ATP by scintillation counting method relative to control
[9] = test system: Tyrosine-protein kinase ABL1 (Homo sapiens), P00519 [Q252H]; test: Inhibition of recombinant human ABL Q252H mutant (27 to end residues) at 1 uM using EAIYAAPFAKKK as substrate measured after 40 mins in presence of [gamma33P]ATP by scintillation counting method relative to control
[10] = biological target: Bone morphogenetic protein receptor type-1B (Homo sapiens) (UniProt O00238); test: Inhibition of recombinant human ALK6 (148 to end residues) at 1 uM using casein as substrate measured after 40 mins in presence of [gamma33P]ATP by scintillation counting method relative to control
[11] = biological target: Dual specificity mitogen-activated protein kinase kinase 7 (Homo sapiens) (UniProt O14733); test: Inhibition of recombinant human MKK7 (2 to end residues) at 1 uM using unactive JNK1a1 as substrate measured after 40 mins in presence of [gamma33P]ATP by scintillation counting method relative to control
[12] = biological target: SRSF protein kinase 3 (Homo sapiens) (UniProt Q9UPE1); test: Inhibition of recombinant full-length human MSSK1 at 1 uM using ERMRPRKRQGSVRRRV as substrate measured after 40 mins in presence of [gamma33P]ATP by scintillation counting method relative to control
[13] = test system: Fibroblast growth factor receptor 1 (Homo sapiens), P11362 [V561M]; test: Inhibition of recombinant human FGFR1 V561M mutant (456 to 765 residues) at 1 uM using GGEEEEYFELVKKKK as substrate measured after 40 mins in presence of [gamma33P]ATP by scintillation counting method relative to control
[14] = biological target: cAMP-dependent protein kinase catalytic subunit PRKX (Homo sapiens) (UniProt P51817); test: Inhibition of recombinant full-length human PrKX at 1 uM using RRRLSFAEPG as substrate measured after 40 mins in presence of [gamma33P]ATP by scintillation counting method relative to control
[15] = biological target: Fibroblast growth factor receptor 4 (Homo sapiens) (UniProt P22455); test: Inhibition of recombinant human FGFR4 (442 to 755 residues) at 1 uM using poly(Glu, Tyr) 4:1 as substrate measured after 40 mins in presence of [gamma33P]ATP by scintillation counting method relative to control
[16] = biological target: Homeodomain-interacting protein kinase 4 (Homo sapiens) (UniProt Q8NE63); test: Inhibition of recombinant full-length human HIPK4 at 1 uM using RRRFRPASPLRGPPK as substrate measured after 40 mins in presence of [gamma33P]ATP by scintillation counting method relative to control
[17] = biological target: Mitogen-activated protein kinase 10 (Homo sapiens) (UniProt P53779); test: Inhibition of recombinant full-length human JNK3 at 1 uM using peptide as substrate measured after 40 mins in presence of [gamma33P]ATP by scintillation counting method relative to control
[18] = biological target: Vascular endothelial growth factor receptor 2 (Homo sapiens) (UniProt P35968); test: Inhibition of recombinant human KDR (790 to end residues) at 1 uM using MBP as substrate measured after 40 mins in presence of [gamma33P]ATP by scintillation counting method relative to control
[19] = biological target: Mitogen-activated protein kinase kinase kinase kinase 3 (Homo sapiens) (UniProt Q8IVH8); test: Inhibition of recombinant human MAP4K3 (1 to 291 residues) at 1 uM using RLGRDKYKTLRQIRQ as substrate measured after 40 mins in presence of [gamma33P]ATP by scintillation counting method relative to control
[20] = biological target: Cyclin-dependent kinase 9 (Homo sapiens) (UniProt P50750); conditions: A549, 0.25 uM
[21] = biological target: Casein kinase II subunit alpha' (Homo sapiens) (UniProt P19784); test: Inhibition of full length recombinant human CK2alpha2 at 1 uM using RRRDDDSDDD as substrate measured after 40 mins in presence of [gamma33P]ATP by scintillation counting method relative to control
Chain of Casein kinase II subunit alpha' (Homo sapiens) (P19784 whole entry, looked up): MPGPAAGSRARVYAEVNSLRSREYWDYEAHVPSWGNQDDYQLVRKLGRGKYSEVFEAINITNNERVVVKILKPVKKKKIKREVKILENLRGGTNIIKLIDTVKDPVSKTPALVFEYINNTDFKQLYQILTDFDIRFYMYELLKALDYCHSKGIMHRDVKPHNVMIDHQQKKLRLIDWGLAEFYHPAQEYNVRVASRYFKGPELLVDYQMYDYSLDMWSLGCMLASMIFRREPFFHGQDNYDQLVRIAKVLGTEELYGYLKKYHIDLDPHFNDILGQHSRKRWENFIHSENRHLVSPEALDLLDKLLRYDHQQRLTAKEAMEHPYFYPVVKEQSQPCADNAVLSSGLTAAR

Chain of Homeodomain-interacting protein kinase 4 (Homo sapiens) (Q8NE63 whole entry): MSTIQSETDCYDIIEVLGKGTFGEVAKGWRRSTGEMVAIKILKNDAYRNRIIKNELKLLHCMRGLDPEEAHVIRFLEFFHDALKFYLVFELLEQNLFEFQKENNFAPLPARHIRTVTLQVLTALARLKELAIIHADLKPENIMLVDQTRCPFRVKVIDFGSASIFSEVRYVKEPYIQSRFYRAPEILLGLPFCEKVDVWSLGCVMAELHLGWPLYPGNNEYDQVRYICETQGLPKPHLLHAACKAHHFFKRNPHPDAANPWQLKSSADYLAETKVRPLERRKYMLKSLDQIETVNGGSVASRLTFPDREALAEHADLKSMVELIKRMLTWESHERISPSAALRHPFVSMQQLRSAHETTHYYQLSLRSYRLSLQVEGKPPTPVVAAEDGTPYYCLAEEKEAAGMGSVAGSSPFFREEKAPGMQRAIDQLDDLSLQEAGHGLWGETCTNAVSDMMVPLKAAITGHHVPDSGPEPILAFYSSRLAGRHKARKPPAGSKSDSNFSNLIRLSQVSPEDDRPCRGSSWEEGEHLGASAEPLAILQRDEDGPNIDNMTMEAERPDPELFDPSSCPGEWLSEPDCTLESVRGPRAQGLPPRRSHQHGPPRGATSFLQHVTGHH
Chain of CDK9/cyclin T1 (O60563 whole entry): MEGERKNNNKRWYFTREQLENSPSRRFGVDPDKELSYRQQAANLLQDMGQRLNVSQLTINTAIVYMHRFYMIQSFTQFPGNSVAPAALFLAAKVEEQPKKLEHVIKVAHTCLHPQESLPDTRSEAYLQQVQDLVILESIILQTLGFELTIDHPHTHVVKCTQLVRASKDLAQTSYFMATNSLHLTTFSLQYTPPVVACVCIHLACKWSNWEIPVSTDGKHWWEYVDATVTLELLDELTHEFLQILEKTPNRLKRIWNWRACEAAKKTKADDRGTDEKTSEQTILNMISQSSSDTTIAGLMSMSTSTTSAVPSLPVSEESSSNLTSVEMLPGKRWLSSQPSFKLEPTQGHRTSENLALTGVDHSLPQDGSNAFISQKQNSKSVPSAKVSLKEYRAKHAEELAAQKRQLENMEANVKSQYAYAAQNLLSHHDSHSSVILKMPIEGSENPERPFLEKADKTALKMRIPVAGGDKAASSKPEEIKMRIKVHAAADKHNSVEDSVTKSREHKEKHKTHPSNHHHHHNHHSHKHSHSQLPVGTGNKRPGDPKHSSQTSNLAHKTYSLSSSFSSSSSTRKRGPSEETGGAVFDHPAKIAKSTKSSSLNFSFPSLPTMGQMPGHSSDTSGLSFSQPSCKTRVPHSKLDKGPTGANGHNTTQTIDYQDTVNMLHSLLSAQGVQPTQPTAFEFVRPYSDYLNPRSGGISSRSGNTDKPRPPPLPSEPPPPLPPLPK
Chain of CDK9/cyclin T1 (P50750 whole entry): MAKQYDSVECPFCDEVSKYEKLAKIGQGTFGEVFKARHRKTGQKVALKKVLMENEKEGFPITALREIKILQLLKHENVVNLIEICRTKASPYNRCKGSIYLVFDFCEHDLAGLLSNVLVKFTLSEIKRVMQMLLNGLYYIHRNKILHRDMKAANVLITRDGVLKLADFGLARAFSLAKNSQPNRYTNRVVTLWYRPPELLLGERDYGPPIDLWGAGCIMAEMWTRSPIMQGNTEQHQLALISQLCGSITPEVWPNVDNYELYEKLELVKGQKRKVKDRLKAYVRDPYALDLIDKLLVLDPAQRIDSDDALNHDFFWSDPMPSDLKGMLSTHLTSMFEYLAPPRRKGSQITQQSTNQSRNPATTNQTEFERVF
Chain of Bone morphogenetic protein receptor type-1B (Homo sapiens) (O00238 whole entry): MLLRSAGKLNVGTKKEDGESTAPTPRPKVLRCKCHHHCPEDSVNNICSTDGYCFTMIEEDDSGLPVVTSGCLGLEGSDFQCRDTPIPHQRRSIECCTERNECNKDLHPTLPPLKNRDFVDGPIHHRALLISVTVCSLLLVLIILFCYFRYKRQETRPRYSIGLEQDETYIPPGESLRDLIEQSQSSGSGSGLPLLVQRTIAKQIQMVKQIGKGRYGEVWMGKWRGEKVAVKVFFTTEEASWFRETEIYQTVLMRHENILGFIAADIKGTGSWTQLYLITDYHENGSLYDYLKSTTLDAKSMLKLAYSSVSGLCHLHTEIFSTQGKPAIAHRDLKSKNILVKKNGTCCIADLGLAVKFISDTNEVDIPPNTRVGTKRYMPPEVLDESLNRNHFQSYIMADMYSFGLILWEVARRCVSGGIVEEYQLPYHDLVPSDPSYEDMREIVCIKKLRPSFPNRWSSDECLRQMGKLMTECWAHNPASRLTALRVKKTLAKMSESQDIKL
Chain of Cyclin-dependent kinase 9 (Homo sapiens) (P50750 whole entry): as the sequence (P50750 whole entry) above
Chain of Fibroblast growth factor receptor 1 (Homo sapiens), P11362 [V561M] (P11362 whole entry V561M, the tested form may be a part): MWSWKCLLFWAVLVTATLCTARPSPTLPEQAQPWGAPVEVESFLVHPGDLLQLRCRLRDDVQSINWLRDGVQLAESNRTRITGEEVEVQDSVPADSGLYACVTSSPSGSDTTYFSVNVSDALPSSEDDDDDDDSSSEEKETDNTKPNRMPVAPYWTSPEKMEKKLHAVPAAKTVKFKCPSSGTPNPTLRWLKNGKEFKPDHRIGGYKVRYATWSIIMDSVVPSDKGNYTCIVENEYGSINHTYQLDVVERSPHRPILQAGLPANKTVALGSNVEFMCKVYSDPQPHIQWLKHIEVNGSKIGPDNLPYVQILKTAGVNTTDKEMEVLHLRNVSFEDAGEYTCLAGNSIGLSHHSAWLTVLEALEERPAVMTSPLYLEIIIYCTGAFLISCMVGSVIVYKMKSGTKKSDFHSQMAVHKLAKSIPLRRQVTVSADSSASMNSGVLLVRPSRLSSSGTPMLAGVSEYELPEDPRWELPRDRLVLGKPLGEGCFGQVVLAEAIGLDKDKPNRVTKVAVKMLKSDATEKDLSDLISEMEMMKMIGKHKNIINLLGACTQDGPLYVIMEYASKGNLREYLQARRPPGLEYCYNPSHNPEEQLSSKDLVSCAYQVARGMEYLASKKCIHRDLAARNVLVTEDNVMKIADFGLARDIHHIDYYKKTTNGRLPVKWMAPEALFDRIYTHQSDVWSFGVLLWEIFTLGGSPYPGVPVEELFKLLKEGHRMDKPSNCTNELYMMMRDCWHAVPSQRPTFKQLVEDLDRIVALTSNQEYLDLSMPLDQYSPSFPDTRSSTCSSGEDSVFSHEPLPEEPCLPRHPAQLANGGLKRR
Chain of Fibroblast growth factor receptor 4 (Homo sapiens) (P22455 22-802 limits assumed): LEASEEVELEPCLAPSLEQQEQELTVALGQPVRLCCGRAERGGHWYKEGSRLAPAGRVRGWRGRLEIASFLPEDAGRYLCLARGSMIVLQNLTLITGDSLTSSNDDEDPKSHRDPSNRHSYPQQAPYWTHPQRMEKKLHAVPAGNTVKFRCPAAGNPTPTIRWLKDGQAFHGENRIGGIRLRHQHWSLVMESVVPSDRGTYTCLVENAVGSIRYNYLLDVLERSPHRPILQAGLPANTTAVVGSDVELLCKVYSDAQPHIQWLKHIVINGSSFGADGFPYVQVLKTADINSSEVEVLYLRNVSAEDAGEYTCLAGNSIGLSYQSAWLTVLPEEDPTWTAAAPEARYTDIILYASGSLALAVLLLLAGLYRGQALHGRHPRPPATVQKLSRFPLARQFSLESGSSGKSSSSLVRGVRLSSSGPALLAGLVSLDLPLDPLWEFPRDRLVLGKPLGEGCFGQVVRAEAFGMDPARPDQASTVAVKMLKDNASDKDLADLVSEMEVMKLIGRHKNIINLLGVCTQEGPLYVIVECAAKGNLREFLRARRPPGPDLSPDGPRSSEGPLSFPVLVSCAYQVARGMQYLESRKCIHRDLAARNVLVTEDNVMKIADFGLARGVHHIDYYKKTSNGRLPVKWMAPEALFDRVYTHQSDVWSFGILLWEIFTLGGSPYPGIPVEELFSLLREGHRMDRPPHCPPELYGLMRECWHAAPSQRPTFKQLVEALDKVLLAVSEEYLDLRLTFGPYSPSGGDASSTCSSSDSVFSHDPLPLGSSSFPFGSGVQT
Chain of cAMP-dependent protein kinase catalytic subunit PRKX (Homo sapiens) (P51817 whole entry, the tested form may be a part): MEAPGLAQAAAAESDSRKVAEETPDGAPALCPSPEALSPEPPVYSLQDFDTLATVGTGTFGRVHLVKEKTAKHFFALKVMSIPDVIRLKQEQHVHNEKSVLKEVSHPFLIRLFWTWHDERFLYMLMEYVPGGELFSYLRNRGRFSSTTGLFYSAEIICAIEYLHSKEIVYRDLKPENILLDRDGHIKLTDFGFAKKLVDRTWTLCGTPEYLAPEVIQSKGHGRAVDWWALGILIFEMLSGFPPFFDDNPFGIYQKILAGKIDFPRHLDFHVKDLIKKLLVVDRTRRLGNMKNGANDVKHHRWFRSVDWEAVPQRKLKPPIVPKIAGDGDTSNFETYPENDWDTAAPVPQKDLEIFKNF
Chain of Dual specificity mitogen-activated protein kinase kinase 7 (Homo sapiens) (O14733 whole entry): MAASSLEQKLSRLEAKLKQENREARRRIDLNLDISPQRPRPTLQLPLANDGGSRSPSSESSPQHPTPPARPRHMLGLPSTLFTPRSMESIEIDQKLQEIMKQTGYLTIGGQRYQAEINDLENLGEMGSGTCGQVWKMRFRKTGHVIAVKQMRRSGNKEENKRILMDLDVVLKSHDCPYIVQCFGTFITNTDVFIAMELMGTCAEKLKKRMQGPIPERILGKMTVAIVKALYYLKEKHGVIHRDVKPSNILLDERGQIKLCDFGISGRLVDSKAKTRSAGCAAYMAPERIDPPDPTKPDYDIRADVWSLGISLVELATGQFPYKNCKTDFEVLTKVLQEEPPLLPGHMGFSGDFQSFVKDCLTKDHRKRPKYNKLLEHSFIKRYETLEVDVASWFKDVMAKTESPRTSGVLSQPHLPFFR

`CN(C)C(=O)c1cc2cnc(Nc3ccc(NC(=O)CCCCCCCN=C=S)cc3)nc2n1C1CCCC1` gave an IC50 [1] of 11 nM, an inhibition [2] of 48% and an IC50 [3] of 5610 nM. For the same compound, the IC50 [4] was 1810 nM, the IC50 [5] was > 10000 nM and the Activity [6] was 11.2%. It also gave an Activity [7] of 0.18 g, an inhibition [8] of 35% and an inhibition [9] of 48%. The inhibition [10] was -1%, the inhibition [11] was 35% and the inhibition [12] was 18%. The inhibition [13] was 86%, the inhibition [14] was -1% and the inhibition [15] was -2%. It also gave an inhibition [16] of 19%, an inhibition [17] of 85% and an inhibition [18] of 56%. For the same compound, the inhibition [19] was 95%, the inhibition [20] was “Active” and the inhibition [21] was -4%.
